According to ChEMBL document CHEMBL1147663, “Structure-activity relationships of bifunctional peptides based on overlapping pharmacophores at opioid and cholecystokinin receptors” (J Med Chem, 2006):
The source made the active and inactive calls. The rule behind the calls is not given here. Where a SMILES comes first, the peptide text is derived from it. [ ]: non-standard residue; d: D form. NMeNle = CCCC[C@H](NC)C(=O)O

Legend:
[1] = target: T1, Delta-type opioid receptor (Homo sapiens, UniProt P41143); test: Activity against [35S]GTP-gamma-S binding to human delta opioid receptor expressed in HN9.10 cells; format: functional, cell-based
Method in brief: (§1)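 Membranes (10 μg) from HN9.10 cells stably expressing hDOR or rMOR; various drug concentrations in duplicate or triplicate, 90 min at 30 °C in HEPES pH 7.4 with GDP, MgCl2, NaCl, 0.1 nM [35S]GTPγS; filtration, scintillation counting.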

[2] = target: T2, Cholecystokinin receptor type A (Homo sapiens, UniProt P32238); test: Displacement of [125I]CCK-8(SO3) from human CCK1 receptor expressed in HEK293 cells; format: cell-based
T2 sequence (P32238 whole entry): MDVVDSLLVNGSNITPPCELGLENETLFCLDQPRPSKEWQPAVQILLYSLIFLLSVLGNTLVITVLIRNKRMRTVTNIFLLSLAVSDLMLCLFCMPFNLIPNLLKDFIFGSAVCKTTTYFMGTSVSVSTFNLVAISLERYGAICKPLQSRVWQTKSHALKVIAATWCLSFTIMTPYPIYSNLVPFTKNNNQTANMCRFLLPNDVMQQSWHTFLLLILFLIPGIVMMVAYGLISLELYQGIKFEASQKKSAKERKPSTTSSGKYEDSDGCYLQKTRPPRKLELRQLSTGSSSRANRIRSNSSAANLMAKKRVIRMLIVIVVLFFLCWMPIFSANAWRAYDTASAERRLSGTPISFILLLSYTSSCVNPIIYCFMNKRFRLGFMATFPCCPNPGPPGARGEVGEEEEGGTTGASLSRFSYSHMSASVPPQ

[3] = target: T3, Cholecystokinin receptor type A (Homo sapiens) (UniProt P32238); conditions: HEK293
T3 sequence (whole entry): T2 sequence (P32238 whole entry)

[4] = target: T1, Delta-type opioid receptor; test: Displacement of [3H]DPDPE from human delta opioid receptor expressed in HN9.10 cells; format: cell-based
Method in brief: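 HN9.10 cell membranes (50 μg) expressing hDOR, 10 test concentrations with 1.0 nM [3H]DPDPE in 50 mM Tris pH 7.4 with peptidase inhibitors and BSA, 3 h at 25 °C, duplicates; filtration, scintillation counting. Nonspecific with 10 μM naloxone. Ki by Cheng–Prusoff.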

[5] = target: T4, Mu-type opioid receptor (Rattus norvegicus, UniProt P33535); test: Displacement of [3H]DAMGO from rat mu opioid receptor expressed in HN9.10 cells; format: cell-based
Method in brief: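 HN9.10 cell membranes (50 μg) expressing rMOR, 10 test concentrations with 1.0 nM [3H]DAMGO in 50 mM Tris pH 7.4 with peptidase inhibitors and BSA, 3 h at 25 °C, duplicates; filtration, scintillation counting. Nonspecific with 10 μM naloxone. Ki by Cheng–Prusoff.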

[6] = target: Mu-type opioid receptor (Rattus norvegicus) (UniProt P33535); test: (§2) Activity against [35S]GTP-gamma-S binding to rat mu opioid receptor expressed in HN9.10 cells; format: functional, cell-based; method in brief: as §1
[7] = target: T4, Mu-type opioid receptor; test: as §2; format: functional, cell-based; method in brief: as §1
[8] = target: T5, Gastrin/cholecystokinin type B receptor (Homo sapiens, UniProt P32239); test: Displacement of [125I]CCK-8(SO3) from human CCK2 receptor expressed in HEK293 cells; format: cell-based
T5 sequence (P32239 whole entry): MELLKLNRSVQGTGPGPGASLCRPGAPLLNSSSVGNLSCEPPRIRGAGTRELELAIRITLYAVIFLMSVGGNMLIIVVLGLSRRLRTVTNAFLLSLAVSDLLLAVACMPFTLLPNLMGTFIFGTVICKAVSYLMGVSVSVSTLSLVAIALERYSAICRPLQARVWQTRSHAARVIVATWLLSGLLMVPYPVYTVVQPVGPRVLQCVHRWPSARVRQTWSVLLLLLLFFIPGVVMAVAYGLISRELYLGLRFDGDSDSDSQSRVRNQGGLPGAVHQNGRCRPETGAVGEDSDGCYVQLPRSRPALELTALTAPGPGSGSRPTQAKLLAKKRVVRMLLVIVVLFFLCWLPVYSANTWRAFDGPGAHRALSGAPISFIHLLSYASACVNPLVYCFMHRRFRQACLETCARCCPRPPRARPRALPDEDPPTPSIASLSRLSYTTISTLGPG

[9] = target: Delta-type opioid receptor (Mus musculus, UniProt P32300); test: Agonist activity at delta opioid receptor assessed as inhibition of electrically stimulated ICR mouse vas deferens contraction; format: functional, tissue-based
Method in brief: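 Vas deferens from male ICR mice, in 20 mL baths at 0.5 g tension, Mg-free oxygenated Krebs, 37 °C; electrical stimulation 0.1 Hz, 2.0 ms pulses, supramaximal voltage. Cumulative addition to maximal inhibition; integrity checked with 10 nM DPDPE. IC50 by Hill-equation nonlinear least-squares fit, at least four tissues.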

[10] = target: T5, Gastrin/cholecystokinin type B receptor; test: Antagonist activity at CCK2 receptor expressed in HEK293 cells assessed as accumulation of [3H]inositol phosphates by PI assay; format: functional, cell-based
[11] = target: Mu-type opioid receptor (Cavia porcellus) (UniProt P97266); test: Agonist activity at mu opioid receptor assessed as inhibition of electrically stimulated Hartley guinea pig ileum contraction at 1 uM; format: functional, tissue-based
Method in brief: (§3)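 Longitudinal muscle–myenteric plexus strips from male Hartley guinea pig ileum, 1 g tension, oxygenated Krebs at 37 °C; 0.1 Hz, 0.4 ms supramaximal stimulation. […] Integrity checked with 10 nM PL-017. Hill-equation fit, at least four tissues.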

[12] = target: Mu-type opioid receptor (Cavia porcellus, UniProt P97266); test: Agonist activity at mu opioid receptor assessed as inhibition of electrically stimulated Hartley guinea pig ileum contraction; format: functional, tissue-based; method in brief: as §3
Chain of Mu-type opioid receptor (Cavia porcellus, UniProt P97266) (P97266 whole entry): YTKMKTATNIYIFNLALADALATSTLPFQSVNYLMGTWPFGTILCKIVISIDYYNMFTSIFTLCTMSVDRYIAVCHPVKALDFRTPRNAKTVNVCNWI

T1 sequence (P41143 whole entry): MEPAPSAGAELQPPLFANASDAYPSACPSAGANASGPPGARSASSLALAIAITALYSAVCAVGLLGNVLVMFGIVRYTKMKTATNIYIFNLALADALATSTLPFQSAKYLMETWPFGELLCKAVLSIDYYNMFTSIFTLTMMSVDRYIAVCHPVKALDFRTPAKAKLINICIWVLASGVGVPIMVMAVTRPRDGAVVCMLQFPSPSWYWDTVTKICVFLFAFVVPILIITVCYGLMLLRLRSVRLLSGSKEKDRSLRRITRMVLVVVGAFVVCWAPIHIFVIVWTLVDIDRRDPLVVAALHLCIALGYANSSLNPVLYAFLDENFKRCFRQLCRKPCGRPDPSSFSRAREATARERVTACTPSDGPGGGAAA
T4 sequence (P33535 whole entry): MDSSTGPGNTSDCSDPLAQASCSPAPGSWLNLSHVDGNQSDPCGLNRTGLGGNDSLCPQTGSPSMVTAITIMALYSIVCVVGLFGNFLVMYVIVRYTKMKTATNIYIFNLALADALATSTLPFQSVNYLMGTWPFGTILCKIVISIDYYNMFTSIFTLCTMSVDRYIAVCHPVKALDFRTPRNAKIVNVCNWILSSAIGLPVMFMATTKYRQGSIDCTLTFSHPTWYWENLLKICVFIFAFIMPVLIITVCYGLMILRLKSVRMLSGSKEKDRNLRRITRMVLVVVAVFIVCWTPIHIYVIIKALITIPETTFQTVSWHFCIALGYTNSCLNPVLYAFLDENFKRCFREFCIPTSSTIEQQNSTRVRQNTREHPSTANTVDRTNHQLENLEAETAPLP
Chain of Mu-type opioid receptor (Rattus norvegicus) (P33535 whole entry): as above
Chain of Delta-type opioid receptor (Mus musculus, UniProt P32300) (P32300 whole entry): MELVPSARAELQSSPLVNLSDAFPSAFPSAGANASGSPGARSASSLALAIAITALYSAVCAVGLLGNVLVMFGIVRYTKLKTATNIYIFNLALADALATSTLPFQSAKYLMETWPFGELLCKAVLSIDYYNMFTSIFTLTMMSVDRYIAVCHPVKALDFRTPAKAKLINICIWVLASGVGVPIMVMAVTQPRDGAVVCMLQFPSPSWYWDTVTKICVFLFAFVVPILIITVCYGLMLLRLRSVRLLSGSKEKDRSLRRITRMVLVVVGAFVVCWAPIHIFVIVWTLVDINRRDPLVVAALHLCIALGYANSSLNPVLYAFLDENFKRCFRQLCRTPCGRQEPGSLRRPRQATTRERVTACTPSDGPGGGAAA
Chain of Mu-type opioid receptor (Cavia porcellus) (P97266 whole entry): as the sequence (P97266 whole entry) above

Row | SMILES | EC50 [1] [nM] | Emax [1] [%] | IC50 [2] [nM] | Ki [2] [nM] | Log EC50 [3] | IC50 [4] [nM] | Ki [4] [nM] | IC50 [5] [nM] | Ki [5] [nM] | Emax [6] [%] | EC50 [7] [nM] | IC50 [8] [nM] | Ki [8] [nM] | IC50 [9] [nM] | EC50 [10] [nM] | inhibition [11] [%] | IC50 [12] [nM]
1 | CCCC[C@@H](C(=O)N[C@@H](CC(=O)O)C(=O)N[C@@H](Cc1ccccc1)C(N)=O)N(C)C(=O)[C@H](Cc1c[nH]c2ccccc12)NC(=O)CNC(=O)[C@@H](Cc1ccccc1)NC(=O)[C@H](Cc1ccc(O)cc1)NC(=O)[C@@H](N)CC(=O)O | 110 | 80 | 3160 | 3200 | inactive | 550 | 250 | 11500 | 5200 | 91 | 81 | – | – | – | – | – | –
2 | CCCC[C@@H](C(=O)N[C@@H](CC(=O)O)C(=O)N[C@@H](Cc1ccccc1)C(N)=O)N(C)C(=O)[C@H](Cc1c[nH]c2ccccc12)NC(=O)CNC(=O)[C@H]1CCCN1C(=O)[C@@H](N)Cc1ccc(O)cc1 | 890 | 110 | 10500 | > 10000 | – | 200 | 85 | 6030 | 2600 | 210 | 900 | 2.69 | 2.7 | 890 | 36 | 13 | –
3 | CCCC[C@@H](C(=O)N[C@@H](CC(=O)O)C(=O)N[C@@H](Cc1ccccc1)C(N)=O)N(C)C(=O)[C@H](Cc1c[nH]c2ccccc12)NC(=O)CNC(=O)[C@@H](Cc1ccccc1)NC(=O)[C@@H](N)Cc1ccc(O)cc1 | 2.5 | 84 | 3630 | 3600 | – | 18.6 | 1 | 245 | 100 | 300 | 22 | 15.1 | 15 | 65 | 16 | – | 100
4 | CCCC[C@H](NC(=O)[C@H](Cc1c[nH]c2ccccc12)NC(=O)CNC(=O)[C@@H](C)NC(=O)[C@@H](N)Cc1ccc(O)cc1)C(=O)N[C@@H](CC(=O)O)C(=O)N[C@@H](Cc1ccccc1)C(N)=O | 5.9 | 74 | 5750 | 5700 | – | 0.525 | 0.22 | 18.2 | 7.8 | 86 | 12 | 145 | 150 | 45 | 8 | – | 160
5 | CCCC[C@H](NC(=O)[C@@H](Cc1c[nH]c2ccccc12)NC(=O)CNC(=O)[C@@H](Cc1ccccc1)NC(=O)[C@@H](N)Cc1ccc(O)cc1)C(=O)N[C@@H](CC(=O)O)C(=O)N[C@@H](Cc1ccccc1)C(N)=O | 130 | 170 | 1950 | 2000 | – | 398 | 170 | 708 | 300 | 160 | 45 | 1740 | 1700 | 170 | – | – | 2700
6 | CCCC[C@@H](C(=O)N[C@@H](CC(=O)O)C(=O)N[C@@H](Cc1ccccc1)C(N)=O)N(C)C(=O)[C@H](Cc1c[nH]c2ccccc12)NC(=O)CNC(=O)[C@@H](C)NC(=O)[C@@H](N)Cc1ccc(O)cc1 | 120 | 270 | 5130 | 5100 | – | 5.25 | 2.2 | 89.1 | 39 | 73 | 18 | 1.62 | 1.6 | 66 | 4.6 | – | 470
7 | CCCC[C@@H](C(=O)N[C@@H](CC(=O)O)C(=O)N[C@@H](Cc1ccccc1)C(N)=O)N(C)C(=O)[C@@H](Cc1c[nH]c2ccccc12)NC(=O)CNC(=O)[C@@H](C)NC(=O)[C@@H](N)Cc1ccc(O)cc1 | 23 | 56 | 316 | 320 | – | 3.47 | 1.5 | 50.1 | 22 | 44 | 38 | 1.55 | 1.5 | 63 | 6.6 | – | 150
8 | CCCC[C@H](NC(=O)[C@@H](Cc1c[nH]c2ccccc12)NC(=O)CNC(=O)[C@@H](C)NC(=O)[C@@H](N)Cc1ccc(O)cc1)C(=O)N[C@@H](CC(=O)O)C(=O)N[C@@H](Cc1ccccc1)C(N)=O | 130 | 91 | 6460 | 6500 | – | 2000 | 860 | 1290 | 590 | 110 | 350 | 2690 | 2700 | 1300 | 330 | – | 2300
9 | CCCC[C@@H](C(=O)N[C@@H](CC(=O)O)C(=O)N[C@@H](Cc1ccccc1)C(N)=O)N(C)C(=O)[C@@H](Cc1c[nH]c2ccccc12)NC(=O)CNC(=O)[C@@H](Cc1ccccc1)NC(=O)[C@@H](N)Cc1ccc(O)cc1 | 29 | 14 | 1100 | 1100 | inactive | 1 | 0.42 | 13.8 | 5.9 | 50 | – | 1.1 | 1.1 | 24 | 2.8 | – | 71
10 | CCCC[C@@H](NC(=O)[C@@H](N)Cc1ccc(O)cc1)C(=O)NCC(=O)N[C@@H](Cc1c[nH]c2ccccc12)C(=O)N(C)[C@@H](CCCC)C(=O)N[C@@H](CC(=O)O)C(=O)N[C@@H](Cc1ccccc1)C(N)=O | 15 | 150 | – | – | – | 4.68 | 2 | 58.9 | 25 | 70 | 110 | 3.8 | 3.8 | 9 | 19 | – | 48
11 | CCCC[C@@H](C(=O)N[C@@H](CC(=O)O)C(=O)N[C@@H](Cc1ccccc1)C(N)=O)N(C)C(=O)[C@H](Cc1c[nH]c2ccccc12)NC(=O)CNC(=O)CNC(=O)[C@@H](N)Cc1ccc(O)cc1 (H-YGGW[NMeNle]DF-NH2) | 76 | 68 | – | – | inactive | 200 | 85 | 550 | 240 | 100 | 2 | 4.79 | 4.8 | 220 | 32 | – | 4200
